Experiments:
Rattus norvegicus [1] = experiment: Hypolipidemic activity in Wistar rat assessed as reduction in plasma triglyceride level at 477 umol/kg/day administered through diet for 4 days; format: functional; conditions: 96 h
Rattus norvegicus [2] = experiment: Hypolipidemic activity in Wistar rat assessed as reduction in plasma cholesterol level at 477 umol/kg/day administered through diet for 4 days; format: functional; conditions: 96 h
Procedure, shortened: (§1)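 Young male Wistar rats, 170-190 g initial weight, groups of six, given compound mixed thoroughly into Purina Lab Chow ad libitum for 4 or 10 days as stated. Daily dose calculated from food consumption and body weight. Bled by cardiac puncture at end of treatment; plasma cholesterol measured by automated procedure. Expressed as percent reduction versus simultaneous untreated control group; Student's t test.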

Rattus norvegicus [3] = experiment: Increase in liver weight in Wistar rat at 477 umol/kg/day administered through diet for 4 days; format: ADME, organism-based; conditions: in vivo, po, 96 h
Rattus norvegicus [4] = experiment: Increase in cholesterol level in Wistar rat liver at 477 umol/kg/day administered through diet for 4 days; format: ADME, organism-based; conditions: in vivo, po, 96 h
Rattus norvegicus [5] = experiment: Hypolipidemic activity in Wistar rat assessed as reduction in plasma triglyceride level at 591 umol/kg/day administered through diet for 4 days; format: functional; conditions: 96 h
Rattus norvegicus [6] = experiment: Hypolipidemic activity in Wistar rat assessed as reduction in plasma cholesterol level at 591 umol/kg/day administered through diet for 4 days; format: functional; conditions: 96 h
Procedure, shortened: (§2)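 Young male Wistar rats (initial weight 170-190 g), groups of six, fed compound mixed into Purina Lab Chow ad libitum for 4 or 10 days; daily dose calculated from food consumption and body weight. Bled by cardiac puncture; plasma cholesterol and triglycerides by automated procedures; percent reduction versus simultaneous untreated controls, Student's t test.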

Rattus norvegicus [7] = experiment: Increase in cholesterol level in Wistar rat liver at 591 umol/kg/day administered through diet for 4 days; format: ADME, organism-based; conditions: in vivo, po, 96 h
Rattus norvegicus [8] = experiment: Increase in liver weight in Wistar rat at 591 umol/kg/day administered through diet for 4 days; format: ADME, organism-based; conditions: in vivo, po, 96 h
Rattus norvegicus [9] = experiment: Hypolipidemic activity in Wistar rat assessed as reduction in plasma triglyceride level at 385 umol/kg/day administered through diet for 4 days; format: functional; conditions: 96 h
Procedure, shortened: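 Young male Wistar rats (170-190 g initial weight), groups of six, fed test compound mixed into Purina Lab Chow ad libitum; daily dose calculated from food consumption and body weight. Bled by cardiac puncture at end of treatment; plasma triglycerides measured by automated procedure. Results given as percent reduction versus a simultaneous untreated control group, with significance by Student's t test.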

Rattus norvegicus [10] = experiment: Hypolipidemic activity in Wistar rat assessed as reduction in plasma cholesterol level at 385 umol/kg/day administered through diet for 4 days; format: functional; conditions: 96 h
Procedure, shortened: (§3)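 Young male Wistar rats, 170-190 g at start, in groups of six, given compound mixed into Purina Lab Chow ad libitum for 4 or 10 days as stated. Daily dose was calculated from food consumption and body weight. Plasma was taken by cardiac puncture at the end and cholesterol measured by automated procedure. Results are % reduction versus a concurrent untreated control group, with Student's t test.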

Rattus norvegicus [11] = experiment: Increase in cholesterol level in Wistar rat liver at 385 umol/kg/day administered through diet for 4 days; format: ADME, organism-based; conditions: in vivo, po, 96 h
Rattus norvegicus [12] = experiment: Increase in liver weight in Wistar rat at 385 umol/kg/day administered through diet for 4 days; format: ADME, organism-based; conditions: in vivo, po, 96 h
Rattus norvegicus [13] = experiment: Hypolipidemic activity in Wistar rat assessed as reduction in plasma triglyceride level at 459 umol/kg/day administered through diet for 10 days; format: functional; conditions: 240 h
Rattus norvegicus [14] = experiment: Hypolipidemic activity in Wistar rat assessed as reduction in plasma cholesterol level at 459 umol/kg/day administered through diet for 10 days; format: functional; conditions: 240 h; procedure, shortened: as §1
Rattus norvegicus [15] = experiment: Increase in liver weight in Wistar rat at 459 umol/kg/day administered through diet for 10 days; format: ADME, organism-based; conditions: in vivo, po, 240 h
Rattus norvegicus [16] = experiment: Increase in cholesterol level in Wistar rat liver at 459 umol/kg/day administered through diet for 10 days; format: ADME, organism-based; conditions: in vivo, po, 240 h
Rattus norvegicus [17] = experiment: Hypolipidemic activity in Wistar rat assessed as reduction in plasma triglyceride level at 472 umol/kg/day administered through diet for 4 days; format: functional; conditions: 96 h
Rattus norvegicus [18] = experiment: Hypolipidemic activity in Wistar rat assessed as reduction in plasma cholesterol level at 472 umol/kg/day administered through diet for 4 days; format: functional; conditions: 96 h; procedure, shortened: as §1
Rattus norvegicus [19] = experiment: Increase in liver weight in Wistar rat at 472 umol/kg/day administered through diet for 4 days; format: ADME, organism-based; conditions: in vivo, po, 96 h
Rattus norvegicus [20] = experiment: Increase in cholesterol level in Wistar rat liver at 472 umol/kg/day administered through diet for 4 days; format: ADME, organism-based; conditions: in vivo, po, 96 h
Rattus norvegicus [21] = experiment: Hypolipidemic activity in Wistar rat assessed as reduction in plasma triglyceride level at 401 umol/kg/day administered through diet for 4 days; format: functional; conditions: 96 h; procedure, shortened: as §2
Rattus norvegicus [22] = experiment: Hypolipidemic activity in Wistar rat assessed as reduction in plasma cholesterol level at 401 umol/kg/day administered through diet for 4 days; format: functional; conditions: 96 h; procedure, shortened: as §3
Rattus norvegicus [23] = experiment: Increase in liver weight in Wistar rat at 401 umol/kg/day administered through diet for 4 days; format: ADME, organism-based; conditions: in vivo, po, 96 h
Procedure, shortened: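 Male Wistar rats (170-190 g initial), groups of six, dosed via diet ad libitum for 4 or 10 days, daily dose from food consumption. Liver wet weight measured, expressed as g/100 g final body weight, compared with untreated controls run simultaneously.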

Rattus norvegicus [24] = experiment: Increase in cholesterol level in Wistar rat liver at 401 umol/kg/day administered through diet for 4 days; format: ADME, organism-based; conditions: in vivo, po, 96 h
Rattus norvegicus [25] = experiment: Hypolipidemic activity in Wistar rat assessed as reduction in plasma triglyceride level at 339 umol/kg/day administered through diet for 4 days; format: functional; conditions: 96 h
Procedure, shortened: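 Young male Wistar rats (170-190 g initial weight), groups of six, were fed compound mixed into lab chow ad libitum for 4 or 10 days alongside an untreated control group. Daily dose was calculated from food consumption and body weight. Rats were bled by cardiac puncture, and plasma triglyceride was measured by automated procedure. Results are expressed as percent reduction from simultaneous controls, with Student's t test.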

Rattus norvegicus [26] = experiment: Hypolipidemic activity in Wistar rat assessed as reduction in plasma cholesterol level at 339 umol/kg/day administered through diet for 4 days; format: functional; conditions: 96 h; procedure, shortened: as §3
Rattus norvegicus [27] = experiment: Increase in liver weight in Wistar rat at 339 umol/kg/day administered through diet for 4 days; format: ADME, organism-based; conditions: in vivo, po, 96 h
Rattus norvegicus [28] = experiment: Increase in cholesterol level in Wistar rat liver at 339 umol/kg/day administered through diet for 4 days; format: ADME, organism-based; conditions: in vivo, po, 96 h
Rattus norvegicus [29] = experiment: Hypolipidemic activity in Wistar rat assessed as reduction in plasma triglyceride level at 538 umol/kg/day administered through diet for 10 days; format: functional; conditions: 240 h
Rattus norvegicus [30] = experiment: Hypolipidemic activity in Wistar rat assessed as reduction in plasma cholesterol level at 538 umol/kg/day administered through diet for 10 days; format: functional; conditions: 240 h; procedure, shortened: as §1
Rattus norvegicus [31] = experiment: Increase in cholesterol level in Wistar rat liver at 538 umol/kg/day administered through diet for 10 days; format: ADME, organism-based; conditions: in vivo, po, 240 h
Rattus norvegicus [32] = experiment: Increase in liver weight in Wistar rat at 538 umol/kg/day administered through diet for 10 days; format: ADME, organism-based; conditions: in vivo, po, 240 h

What does the source list for `CCCCCCCCCCCCCCOc1ccc(CO)cc1`?
inhibition in vivo at 477 µmol/kg (Rattus norvegicus [1]): 41%; inhibition in vivo at 477 µmol/kg (Rattus norvegicus [2]): 35%; Activity (Rattus norvegicus [3]): 17%; Activity (Rattus norvegicus [4]): 33%

`CCCCCCCCOc1ccc(C(=O)O)cc1` was tested. Which inhibition in vivo at 591 µmol/kg (Rattus norvegicus [5]) did it give?
Its inhibition in vivo at 591 µmol/kg is 35%.

And the inhibition in vivo at 591 µmol/kg (Rattus norvegicus [6])?
The inhibition in vivo at 591 µmol/kg was 8%.

What about the Activity (Rattus norvegicus [7]) of the same molecule?
The Activity was 12%.

And the Activity (Rattus norvegicus [8])?
The Activity was 0%.

How did the inhibition in vivo at 385 µmol/kg (Rattus norvegicus [9]) turn out when `CCCCCCCCCCCCCCOc1ccc(COC(=O)OCC)cc1` was run?
Its inhibition in vivo at 385 µmol/kg is 70%.

What about the inhibition in vivo at 385 µmol/kg (Rattus norvegicus [10]) of the same molecule?
The inhibition in vivo at 385 µmol/kg was 38%.

What about the Activity (Rattus norvegicus [11]) of the same molecule?
The Activity was 12%.

What about the Activity (Rattus norvegicus [12]) of the same molecule?
Its Activity is 11%.

How did the inhibition in vivo at 459 µmol/kg (Rattus norvegicus [13]) turn out when `CCCCCCCCCCCCCCOc1ccc(C(N)=O)cc1` was run?
Its inhibition in vivo at 459 µmol/kg is 0%.

What about the inhibition in vivo at 459 µmol/kg (Rattus norvegicus [14]) of the same molecule?
Its inhibition in vivo at 459 µmol/kg is 3%.

What about the Activity (Rattus norvegicus [15]) of the same molecule?
Its Activity is 0%.

What about the Activity (Rattus norvegicus [16]) of the same molecule?
The Activity was 0%.

For `CCCCCCCCCCCCCCOc1ccc(CC(=O)OC)cc1`, which inhibition in vivo at 472 µmol/kg (Rattus norvegicus [17]) is on record?
The inhibition in vivo at 472 µmol/kg was 23%.

What about the inhibition in vivo at 472 µmol/kg (Rattus norvegicus [18]) of the same molecule?
The inhibition in vivo at 472 µmol/kg was 0%.

What about the Activity (Rattus norvegicus [19]) of the same molecule?
The Activity was 8%.

And the Activity (Rattus norvegicus [20])?
Its Activity is 0%.

For `CCCCCCCCCCCCCCOc1ccc(CCC(=O)OC)cc1`, which inhibition in vivo at 401 µmol/kg (Rattus norvegicus [21]) is on record?
The inhibition in vivo at 401 µmol/kg was 73%.

And the inhibition in vivo at 401 µmol/kg (Rattus norvegicus [22])?
The inhibition in vivo at 401 µmol/kg was 41%.

And the Activity (Rattus norvegicus [23])?
The Activity was 17%.

And the Activity (Rattus norvegicus [24])?
Its Activity is 15%.

`CCCCCCCCCCCCCCCCOc1ccc(C(=O)CC(=O)OC)cc1` was tested. Which inhibition in vivo at 339 µmol/kg (Rattus norvegicus [25]) did it give?
Its inhibition in vivo at 339 µmol/kg is 57%.

And the inhibition in vivo at 339 µmol/kg (Rattus norvegicus [26])?
The inhibition in vivo at 339 µmol/kg was 32%.

And the Activity (Rattus norvegicus [27])?
The Activity was 18%.

What about the Activity (Rattus norvegicus [28]) of the same molecule?
Its Activity is 2%.

`CCCCCCCCc1ccc(C(=O)O)cc1` was tested. Which inhibition in vivo at 538 µmol/kg (Rattus norvegicus [29]) did it give?
Its inhibition in vivo at 538 µmol/kg is 21%.

And the inhibition in vivo at 538 µmol/kg (Rattus norvegicus [30])?
The inhibition in vivo at 538 µmol/kg was 6%.

What about the Activity (Rattus norvegicus [31]) of the same molecule?
The Activity was 11%.

What about the Activity (Rattus norvegicus [32]) of the same molecule?
Its Activity is 11%.
